Screening results as filed in PubChem BioAssay.
Shown is part of a subset that was picked to be rich in hits.
ALR inh = human ALR oxidase inhibition via reduced H2O2; P55789; purified ALR, DTT oxidation, H2O2 HRP-luminol luminescence; inhibition, % (no concentration beside the values); actives 3.8% (n = 290,000); AID 485317;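 active means mean replicate inhibition above about 79%, with every replicate also reaching it, limit read from the data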
Target sequence (P55789 whole entry, looked up): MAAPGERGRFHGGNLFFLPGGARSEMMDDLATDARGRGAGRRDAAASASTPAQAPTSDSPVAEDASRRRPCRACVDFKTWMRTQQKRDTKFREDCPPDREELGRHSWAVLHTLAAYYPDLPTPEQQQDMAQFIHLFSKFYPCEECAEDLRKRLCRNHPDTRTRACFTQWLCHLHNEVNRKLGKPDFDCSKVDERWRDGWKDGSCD
T cell modulator = modulates CD8 T cell binding to vesicles | 2C CD8+ T cell-vesicle binding, flow cytometry; hits give low values | actives 0.068% (n = 330,000) | response (vesicle binding), % at 7 µM;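 active means response, share of CD8 T cells binding vesicles, and their 90th percentile fluorescence all below set limits, cut at about 80% in these data, passing the limit was not always enough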;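 further: values below 100% mean blocked vesicle binding to the CD8+ T cells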
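Test system: purified 2C TCR transgenic mouse naive CD8+ T cells. Probe or stimulus: QL9-peptide-loaded Drosophila micro-vesicles bearing Ld, ICAM-1 and B7-1. Incubation: binding step 1.5 h, 37 °C, antibody labelling 20 min, ice. Measured by: flow cytometry of vesicle-bound cells.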
N-glyco inh = N-linked glycosylation inhibition | actives 0.23% (n = 360,000) | AID 588692 | D54 ERlucT glycosylation luciferase reporter, 24 h; percent of 100 nM tunicamycin response | reporter increase, % at 12.5 µM;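 active means mean luciferase reporter signal, scaled so untreated is 0 and the glycosylation-blocking control 100, at or above a set limit in every replicate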;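 further: luciferase carries N-glycosylation sites so blocking glycosylation raises the light; 0% = median of neutral control wells and 100% = median of 100 nM tunicamycin wells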
Starred values were filed as active, the others as inactive; i = inactive; · = no result shown.

SMILES	ALR inh	T cell modulator	N-glyco inh
Cn1c(CNc2nc3ccccc3n2C)nc2ccccc21	-3	302	2
N#C/C(=N/Nc1ccccc1[N+](=O)[O-])C(N)=S	-1	247	-2
COc1ccc(-c2cc(C(=O)NCc3ccco3)c3ccccc3n2)cc1OC	-1	328	2
Cc1cc([N+](=O)[O-])nn1CCCC(=O)N1CCN(c2ccccc2)CC1	98*	149	-1
O=C(Nc1ccc(SC(F)F)cc1)C1=COCCO1	99*	578	-10
CCc1nn(CC(=O)NCCCN2CCc3ccccc3C2)c(=O)c2cc3sccc3n12	95*	354	-3
COc1cccc(NC(=O)COC(=O)COc2ccccc2[N+](=O)[O-])c1	-13	404	1
Cc1cc(=O)[nH]c(SCC(=O)c2ccc(O)c(O)c2)n1	99*	566	2
Cc1cccc(C(=O)Nc2ccc(O)cc2)c1	99*	188	2
CN(c1ccccc1)S(=O)(=O)c1cccc(C(=O)NCCCN2CCCC2=O)c1	1	575	3
Cc1cccc(NC(=O)N2CCCc3ccccc32)c1C	-12	331	-3
CCn1c(C)cc(C(=O)CSc2nnc(C3CC3)n2C2CC2)c1C	·	·	2
CC1CN(C(=O)N2c3ccccc3Sc3ccccc32)C(C)CC1=O (stereo not given)	68	272	-1
O=C(N/N=C\c1cc(Br)cs1)c1ccncc1	14	293	4
CC(C)(C)c1ccc(C(=O)Nn2c(CCC(=O)O)ccc2-c2cccs2)cc1	33	282	1
COCCn1c(SCC(=O)Nc2ccc(F)cc2)nc2c([nH]c3ccccc32)c1=O	58	405	0
Cc1oc(-c2cccc(Cl)c2)nc1CSCC(=O)O	·	568	2
CNc1nc(Oc2cccc(F)c2)c2sccc2n1	·	·	-1
CCN(CC)c1ccc(NC(=O)CCS(=O)(=O)c2cccc3nsnc23)c(C)c1	99*	245	1
Cc1ccc2nc(Nc3ccccc3)c(/C=N/O)c(=O)n2c1	·	358	0
O=C(CNS(=O)(=O)c1ccc([N+](=O)[O-])cc1)N/N=C\c1ccc(O)cc1	99*	192	0
COc1ccc(CCN(C)Cc2ccc(OC)c(OCc3ccccc3)c2)cc1OC	-5	·	-1
COc1cccc(NC(=O)CSc2nc(O)c(C)c(=O)n2-c2ccc(C)cc2)c1	98*	417	1
CC(C)C[C@@H](CSc1ccccc1)N1CCN(CCc2ccccc2)CCC1=O	-3	279	-4
C/C(=N\Nc1nc2ccccc2[nH]1)c1ccc2c(c1)OCCO2	99*	216	-7
SMILES	ALR inh	T cell modulator	N-glyco inh
Cc1ccc(-c2ccc(=O)n(CC(=O)NCCN(CC(C)C)CC(C)C)n2)cc1	-2	17	-3
Cc1ccc(N2CCN(S(=O)(=O)N3CCCCC3)CC2)cc1C	3	237	2
O=C(CNCC1CCCO1)Nc1ccc(N2CCCCCC2)cc1 (stereo not given)	·	·	-1
CCCS(=O)(=O)NC(=O)C1(C)CCN(C(=O)c2cccc(OC(F)(F)F)c2)C1 (stereo not given)	·	·	0
O=CNC(n1cnc2c(N3CCOCC3)ncnc21)C(Cl)(Cl)Cl (stereo not given)	-1	130	1
CC(Sc1ccc2c(c1)OCCO2)C(=O)Nc1ccc2c(c1)OCO2 (stereo not given)	·	282	-1
O=C(Nc1cccs1)Nc1c(F)c(F)cc(F)c1F	-3	147	3
COc1cccc(N2CCN(C(=O)NC3CCCCC3)CC2)c1	77*	421	2
Cc1csc(=O)n1CC(=O)OCC(=O)NC(C)c1ccc(F)cc1 (stereo not given)	-1	508	1
N#CNC(=Nc1cccc(F)c1)SCc1ccccc1	-4	133	1
Cc1cccc(CN2CCN(Cc3nc4c(s3)CCCC4)CC2CCO)n1 (stereo not given)	-3	198	1
COCCNC(=O)Nc1ccc(F)cc1	-8	393	2
Cn1nccc1C(=O)Oc1ccc(/C=N/NC(=O)c2ccccc2O)cc1	93*	402	2
C/C(CC(=O)Nc1ccc([N+](=O)[O-])cc1)=N\NC(=O)c1ccccc1[N+](=O)[O-]	-2	62	0
CCOC(=O)C1=C(C)NC2=C(C(=O)CC(C)(C)C2)C1c1ccc2c(c1)CCCN2C (stereo not given)	99*	187	-3
CC#CCCCC(=O)Nc1cccc(C(=O)O)c1	90*	663	1
Cc1ccc(S(=O)(=O)N2CCC(C(=O)N3CC(C)OC(C)C3)CC2)cc1 (stereo not given)	-18	473	0
COc1ccccc1C(=O)NCCC(=O)NCC(c1ccc(F)cc1)N1CCOCC1 (stereo not given)	-19	382	2
COCCNC(=O)COC(=O)/C=C/c1cnc2ccccc2n1	-10	194	1
CC(=O)NNC(=O)c1cc2sccc2s1	·	237	0
Cc1ccc(CN(CC(O)COc2cccc3[nH]cc(C)c23)C(C)(C)C)cc1 (stereo not given)	-65	210	-10
Cn1c(SCC(=O)Nc2ccccc2F)nc2c(c1=O)SCC2	88*	344	2
CCCCC(=O)Nc1ccccc1N1CCN(c2ccccc2)CC1	74	203	1
Cc1ccc(N2C(=O)c3ccccc3NC2c2ccccc2O)cc1 (stereo not given)	27	288	-11
Cc1nc(NC(=O)CSC2=NCCS2)sc1C(=O)N(C)C	99*	218	8
SMILES	ALR inh	T cell modulator	N-glyco inh
O=C(CN1C(=O)CSc2ncccc21)Nc1cccc(Cl)c1	4	i	-1
CC1CCN(c2c(NCC3CCC(C(=O)NCCC4=CCCCC4)CC3)c(=O)c2=O)CC1 (stereo not given)	-6	126	0
C=CCc1c(C)nc(SCc2nc3ccccc3c(=O)[nH]2)[nH]c1=O	7	183	1
NC(=O)c1c(NC(=O)C2CCCO2)sc2c1CCCC2 (stereo not given)	·	288	-1
Cc1nc2ccccc2n1CC(=O)c1ccccc1	-6	219	1
Cc1ccc(S(=O)(=O)NCCc2nnc3ccc(N4CCOCC4)nn23)cc1	·	·	3
O=C(N/N=C/c1sc2ccccc2c1O)c1cccc2ccccc12	36	438	-11
CCN1/C(=C2\C(=O)N(C)C(=S)N2C)C=Cc2ccccc21	43	221	2
N#Cc1ccc(CSC2=NCCN2)cc1	99*	772	1
COc1ccccc1CNC(=O)COc1ccccc1C	5	246	-3
CN(C)S(=O)(=O)c1ccc(N2CCCC2)c(C(=O)Nc2ccccc2)c1	1	302	46*
Cc1ccc(OCC(=O)Nc2cccc(S(=O)(=O)N3CCOCC3)c2)c([N+](=O)[O-])n1	-4	159	2
O=C(COC(=O)c1ccc(S(=O)(=O)N2CCOCC2)cc1)Nc1ccccc1OC(F)F	-6	0.0*	2
O=C(NC1CCCCC1)C(c1ccc(F)cc1)N(CCCN1CCOCC1)C(=O)c1ccc(CN2CCOCC2)o1 (stereo not given)	-3	226	1
COc1ccc2oc(=O)c(-c3csc(Nc4cccc(O)c4)n3)cc2c1	-15	0.0*	4
